In brackets after ≈: the same amount, converted by molar mass.
What was measured:
J774 = experiment: Cytotoxicity against mouse J774 cells after 72 hrs by MTT assay; assay type: functional, cell-based; conditions: J774, 72 h
How it was run: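 J774 murine monocyte/macrophage cells are kept in suspension in stirred bottles (37 °C, DMEM, 10% FBS, 25 mM HEPES, 2 mM glutamine), then plated and allowed 2 h to adhere (37 °C, 5% CO2). Medium is refreshed, 1.2 v/v serial dilutions are added, and cells incubate 72 h. MTT (5 mg/mL) is added for 3 h, then solubilized in 50% DMF/20% SDS, pH 4.5. % dead cells = 100 − (OD treated/OD control)×100.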

WEHI-164 = experiment: Cytotoxicity against mouse WEHI164 cells after 72 hrs by MTT assay; assay type: functional, cell-based; conditions: WEHI-164, 72 h
How it was run: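 WEHI 164 murine fibrosarcoma cells are kept adherent (DMEM, 10% heat-inactivated FBS, 25 mM HEPES), then plated and allowed 2 h to adhere (37 °C, 5% CO2). Medium is refreshed, 1.2 v/v serial dilutions are added, and cells incubate 72 h. MTT (5 mg/mL) is added for 3 h, then solubilized in 50% DMF/20% SDS, pH 4.5. % dead cells = 100 − (OD treated/OD control)×100.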

For `C/C=C(\C)C(=O)O[C@H]1[C@H](OC(C)=O)[C@]2(CO)[C@H](O)C[C@]3(C)C(=CC[C@@H]4[C@@]5(C)CC[C@H](O[C@@H]6O[C@H](C(=O)O)[C@@H](O[C@@H]7O[C@H](CO)[C@@H](O)[C@H](O)[C@H]7O)[C@H](O)[C@H]6O[C@@H]6OC[C@@H](O)[C@H](O)[C@H]6O)C(C)(C)[C@@H]5CC[C@]43C)[C@@H]2CC1(C)C` [PAVIOSIDEA], the IC50 (J774) was 5.7 µg/mL (≈ 5.25 µM) and the IC50 (WEHI-164) was 4.8 µg/mL (≈ 4.42 µM).
`C/C=C(/C)C(=O)O[C@H]1[C@H](OC(C)=O)[C@]2(CO)[C@H](O)C[C@]3(C)C(=CC[C@@H]4[C@@]5(C)CC[C@H](O[C@@H]6O[C@H](C(=O)O)[C@@H](O[C@@H]7O[C@H](CO)[C@@H](O)[C@H](O)[C@H]7O)[C@H](O)[C@H]6O[C@@H]6OC[C@@H](O)[C@H](O)[C@H]6O)C(C)(C)[C@@H]5CC[C@]43C)[C@@H]2CC1(C)C` [PAVIOSIDEB] gave an IC50 (J774) of 5.1 µg/mL (≈ 4.7 µM) and an IC50 (WEHI-164) of 4.9 µg/mL (≈ 4.52 µM).
For `C/C=C(\C)C(=O)O[C@H]1[C@H](OC(C)=O)[C@]2(CO)[C@H](O)C[C@]3(C)C(=CC[C@@H]4[C@@]5(C)CC[C@H](O[C@@H]6O[C@H](C(=O)O)[C@@H](O[C@@H]7O[C@H](CO)[C@H](O)[C@H](O)[C@H]7O)[C@H](O)[C@H]6O[C@@H]6OC[C@@H](O)[C@H](O)[C@H]6O)C(C)(C)[C@@H]5CC[C@]43C)[C@@H]2CC1(C)C` [PAVIOSIDEC], the IC50 (J774) was 5.7 µg/mL (≈ 5.25 µM) and the IC50 (WEHI-164) was 6.5 µg/mL (≈ 5.99 µM).
Compound `C/C=C(/C)C(=O)O[C@H]1[C@H](OC(C)=O)[C@]2(CO)[C@H](O)C[C@]3(C)C(=CC[C@@H]4[C@@]5(C)CC[C@H](O[C@@H]6O[C@H](C(=O)O)[C@@H](O[C@@H]7O[C@H](CO)[C@H](O)[C@H](O)[C@H]7O)[C@H](O)[C@H]6O[C@@H]6OC[C@@H](O)[C@H](O)[C@H]6O)C(C)(C)[C@@H]5CC[C@]43C)[C@@H]2CC1(C)C` [PAVIOSIDED] has an IC50 (J774) of 6.6 µg/mL (≈ 6.08 µM) and an IC50 (WEHI-164) of 7.1 µg/mL (≈ 6.54 µM).
`C/C=C(\C)C(=O)O[C@H]1[C@H](OC(C)=O)[C@]2(CO)[C@H](O)C[C@]3(C)C(=CC[C@@H]4[C@@]5(C)CC[C@H](O[C@@H]6O[C@H](C(=O)O)[C@@H](O[C@@H]7OC[C@@H](O)[C@H](O)[C@H]7O)[C@H](O)[C@H]6O[C@@H]6OC[C@@H](O)[C@H](O)[C@H]6O)C(C)(C)[C@@H]5CC[C@]43C)[C@@H]2CC1(C)C` [PAVIOSIDEE] showed an IC50 (J774) of 2.9 µg/mL (≈ 2.75 µM) and an IC50 (WEHI-164) of 2.1 µg/mL (≈ 1.99 µM).
`C/C=C(/C)C(=O)O[C@H]1[C@H](OC(C)=O)[C@]2(CO)[C@H](O)C[C@]3(C)C(=CC[C@@H]4[C@@]5(C)CC[C@H](O[C@@H]6O[C@H](C(=O)O)[C@@H](O[C@@H]7OC[C@@H](O)[C@H](O)[C@H]7O)[C@H](O)[C@H]6O[C@@H]6OC[C@@H](O)[C@H](O)[C@H]6O)C(C)(C)[C@@H]5CC[C@]43C)[C@@H]2CC1(C)C` [PAVIOSIDEF] showed an IC50 (J774) of 2.8 µg/mL (≈ 2.65 µM) and an IC50 (WEHI-164) of 2.3 µg/mL (≈ 2.18 µM).
`C/C=C(\C)C(=O)O[C@H]1[C@H](OC(C)=O)[C@]2(CO)[C@H](O)C[C@]3(C)C(=CC[C@@H]4[C@@]5(C)CC[C@H](O[C@@H]6O[C@H](C(=O)O)[C@@H](O[C@@H]7OC[C@@H](O)[C@H](O)[C@H]7O)[C@H](O)[C@H]6O[C@@H]6OC[C@@H](O)[C@H](O)[C@H]6O)[C@](C)(CO)[C@@H]5CC[C@]43C)[C@@H]2CC1(C)C` [PAVIOSIDEG] gave an IC50 (J774) of 3.6 µg/mL (≈ 3.36 µM) and an IC50 (WEHI-164) of 3.5 µg/mL (≈ 3.27 µM).
`C/C=C(/C)C(=O)O[C@H]1[C@H](OC(C)=O)[C@]2(CO)[C@H](O)C[C@]3(C)C(=CC[C@@H]4[C@@]5(C)CC[C@H](O[C@@H]6O[C@H](C(=O)O)[C@@H](O[C@@H]7OC[C@@H](O)[C@H](O)[C@H]7O)[C@H](O)[C@H]6O[C@@H]6OC[C@@H](O)[C@H](O)[C@H]6O)[C@](C)(CO)[C@@H]5CC[C@]43C)[C@@H]2CC1(C)C` [PAVIOSIDEH] was tested, and the IC50 (J774) was 3.5 µg/mL (≈ 3.27 µM) and the IC50 (WEHI-164) was 3.2 µg/mL (≈ 2.99 µM).

Source: ChEMBL document CHEMBL2016533, “Paviosides A-H, eight new oleane type saponins from Aesculus pavia with cytotoxic activity” (Bioorg Med Chem, 2012)
